Data set [1] is described as follows: Selectivity index, ratio of CC50 for human C8166 cells to EC50 for wild type HIV1 LAI-3B. The format is toxicity, cell-based. The conditions noted are these: read-out: Ratio CC50/EC50. Put shortly:
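Ratio CC50/EC50, where CC50 is from MTT viability of uninfected C8166 cells and EC50 is 50% protection of wild-type HIV-1 IIIB-infected C8166 cells from cytopathogenicity (MTT); inputs are means of at least two experiments.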

Data set [2] is described as follows: Cytotoxicity against human C8166 cells by MTT assay. The format is cell-based. Put shortly: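 Normal uninfected C8166 cells; MTT viability readout; CC50 = concentration reducing viability by 50%; means of at least two separate experiments.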
(Formazan colour is commonly taken as a measure of viable cells.)

Data set [3] has as its system Human immunodeficiency virus 1. Put plainly: Antiviral activity against wild type HIV1 LAI-3B infected in human C8166 cells assessed as inhibition of virus-induced cytopathic effect by MTT assay. The format is functional, organism-based. The conditions noted are these: Human immunodeficiency virus 1, LAI-3B. The procedure, abridged: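 C8166 cells infected with wild-type HIV-1 LAI (strain IIIB); EC50 = concentration protecting cells from viral cytopathogenicity by 50%, read by MTT; means of at least two separate experiments.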
On the technique in general: Protection from cytopathic effect is a common read-out in antiviral testing.

Data set [4] deals with Human immunodeficiency virus 1. The experiment in a line: Antiviral activity against HIV1 A17 harboring reverse transcriptase Y181C mutant infected in human C8166 cells assessed as inhibition of virus-induced cytopathic effect by MTT assay. The format is functional, organism-based. The conditions noted are these: Human immunodeficiency virus 1, A17, C8166. The procedure, abridged: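 C8166 cells infected with mutant HIV-1 strain A17; protection from viral cytopathogenicity read by MTT. EC50 is the compound concentration that protects cells from viral cytopathic effect by 50%. Values are means of at least two separate experiments.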

The CC50 is the concentration at which the toxic effect on the cells reaches its halfway point. What is called EC50 is the concentration at which the effect is half-maximal. `O=C(O)c1cn(-c2ccccc2)c2ccc(Cc3cccc(Cl)c3F)c(O)c2c1=O`: in data set [1], the selectivity ratio turned out to be 1.26. The midpoint of cytotoxicity in data set [2], the CC50, lay at 388 µM. For the same molecule, in data set [3], the EC50 was 308 µM.
As to `Cc1cccc(-n2cc(C(=O)O)c(=O)c3c(O)c(Cc4cccc(Cl)c4F)ccc32)c1`, the selectivity ratio in data set [1] turned out to be 3.49. For the same molecule, the concentration giving a half-maximal response (EC50) was found to be 43.7 µM in data set [4] and 20.5 µM in data set [3]. In data set [2], this molecule came in with a CC50 of 71.5 µM.
On the same counts, the results for `Cc1ccc(-n2cc(C(=O)O)c(=O)c3c(O)c(Cc4cccc(Cl)c4F)ccc32)cc1` are 54.2, 67.9 µM, 3.58 µM and 194 µM.
On the same counts, the results for `Cc1ccc(-n2cc(C(=O)O)c(=O)c3c(O)c(Cc4cccc(Cl)c4F)ccc32)cc1C` are 12.7, 32.8 µM, 24.9 µM and 316 µM.
The corresponding values for `O=C(O)c1cn(-c2ccc(Br)cc2)c2ccc(Cc3cccc(Cl)c3F)c(O)c2c1=O` are 11.9, 33.2 µM, 7.12 µM and 85 µM.
`O=C(O)c1cn(Cc2ccccc2)c2ccc(Cc3ccccc3F)c(O)c2c1=O`: the selectivity ratio in data set [1] came out at 7.49. Moreover, the EC50 came to 51.2 µM in data set [4] and 20.9 µM in data set [3]. The midpoint of cytotoxicity in data set [2], the CC50, lay at 156 µM.
The corresponding values for `O=C(O)c1cn(Cc2ccccc2)c2ccc(Cc3cccc(Cl)c3F)c(O)c2c1=O` are 6.42, 17.9 µM, 3.17 µM and 20.3 µM.
`Cc1ccc(Cn2cc(C(=O)O)c(=O)c3c(O)c(Cc4cccc(Cl)c4F)ccc32)cc1`: the selectivity ratio in data set [1] is 46. Moreover, the concentration for a half-maximal effect (EC50) amounted to 29.2 µM in data set [4] and 5.55 µM in data set [3]. Moreover, the CC50 in data set [2] came to 256 µM.
On the same counts, the results for `O=C(O)c1cn(Cc2ccccc2F)c2ccc(Cc3ccccc3F)c(O)c2c1=O` are 10.4, 27.2 µM, 6.46 µM and 67.1 µM.
The corresponding values for `O=C(O)c1cn(Cc2ccccc2F)c2ccc(Cc3cccc(Cl)c3F)c(O)c2c1=O` are 13.7, 24.2 µM, 3.27 µM and 44.9 µM.
The corresponding values for `O=C(O)c1cn(Cc2cccc(F)c2)c2ccc(Cc3cccc(Cl)c3F)c(O)c2c1=O` are 14, 19.1 µM, 4.93 µM and 69 µM.
Take `O=C(O)c1cn(Cc2ccc(F)cc2)c2ccc(Cc3cccc(Cl)c3F)c(O)c2c1=O`: the selectivity ratio in data set [1] stood at 7.04. Further, the concentration giving a half-maximal response (EC50) amounted to 22.5 µM in data set [4] and 9.34 µM in data set [3]. The molecule also displayed a cytotoxic concentration (CC50) in data set [2] of 65.8 µM.
The corresponding values for `O=C(O)c1cn(Cc2ccc(F)c(F)c2)c2ccc(Cc3cccc(Cl)c3F)c(O)c2c1=O` are 12.4, 24.2 µM, 5.74 µM and 71.4 µM.
Turning to `CC(C)[C@@H](CO)n1cc(C(=O)O)c(=O)c2c(O)c(Cc3cccc(Cl)c3F)ccc21`, in data set [4], the EC50 came out at 0.085 µM.
Still for that read-out and setting: with `COc1cc2c(cc1Cc1cccc(Cl)c1F)c(=O)c(C(=O)O)cn2[C@H](CO)C(C)C` [ELVITEGRAVIR] the figure was 0.001 µM.
